One may read the IC50 as the midpoint of a concentration-inhibition curve. A higher IC50 goes with a need for much substance. A word on the AUC: it is the area under the concentration-time curve, a measure of exposure.

This is an account of results in ChEMBL document CHEMBL4330143, “Maximizing ER-α Degradation Maximizes Activity in a Tamoxifen-Resistant Breast Cancer Model: Identification of GDC-0927” (ACS Med Chem Lett, 2019).

Each structure is given as a SMILES string. The source made the active and inactive calls. The rule behind the calls is not given here.

In data set [1] the target is T1, Progesterone receptor (Homo sapiens) (UniProt P06401).
T1 sequence (whole entry): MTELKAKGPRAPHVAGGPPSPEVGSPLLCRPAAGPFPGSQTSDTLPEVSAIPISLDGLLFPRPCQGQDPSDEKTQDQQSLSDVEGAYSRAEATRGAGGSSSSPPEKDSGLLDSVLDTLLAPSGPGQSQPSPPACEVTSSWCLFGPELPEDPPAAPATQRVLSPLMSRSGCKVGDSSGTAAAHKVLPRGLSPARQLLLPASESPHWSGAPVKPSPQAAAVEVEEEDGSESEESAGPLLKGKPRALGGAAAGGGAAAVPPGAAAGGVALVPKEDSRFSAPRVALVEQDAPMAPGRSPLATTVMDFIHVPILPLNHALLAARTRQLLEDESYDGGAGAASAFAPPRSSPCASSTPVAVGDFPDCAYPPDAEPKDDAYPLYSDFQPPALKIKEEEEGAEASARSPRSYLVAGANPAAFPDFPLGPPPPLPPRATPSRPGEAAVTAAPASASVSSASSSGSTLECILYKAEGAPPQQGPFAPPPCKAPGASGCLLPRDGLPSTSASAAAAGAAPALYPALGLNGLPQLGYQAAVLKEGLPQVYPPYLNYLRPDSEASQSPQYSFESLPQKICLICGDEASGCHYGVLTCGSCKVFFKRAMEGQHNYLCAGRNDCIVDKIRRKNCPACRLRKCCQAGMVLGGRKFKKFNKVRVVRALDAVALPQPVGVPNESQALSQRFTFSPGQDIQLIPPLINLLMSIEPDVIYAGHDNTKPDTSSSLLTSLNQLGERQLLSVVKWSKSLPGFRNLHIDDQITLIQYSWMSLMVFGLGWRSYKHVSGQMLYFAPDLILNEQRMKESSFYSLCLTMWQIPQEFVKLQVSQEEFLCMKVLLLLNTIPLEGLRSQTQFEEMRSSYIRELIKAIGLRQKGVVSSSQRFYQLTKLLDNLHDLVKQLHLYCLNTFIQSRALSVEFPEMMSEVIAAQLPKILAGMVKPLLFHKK
Put plainly: Agonist activity at PR-A (unknown origin) by transcriptional reporter assay. (In general: Reporter assays use an easily measured gene product as a stand-in for the process of interest.)

Data set [2] can be described thus: Unbound AUC (0 to 24 hrs) in nude mouse xenografted with tamoxifen-resistant human MCF7 cells at 100 mg/kg, po daily for 28 days measured on day 28 post last dose. The format is ADME, organism-based. As to conditions: in vivo. An outline of the steps: (§1)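 Tamoxifen-resistant MCF-7 xenograft mice carrying subcutaneous 0.72 mg estradiol pellets. Plasma pharmacokinetics sampled on day 28 of the study, at take-down.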
For orientation: A xenograft is tissue or cells of one species grown in another, often human tumour cells in immunodeficient mice.

The next data set concerns Rattus norvegicus. Put plainly: In vivo inverse agonist activity at ERalpha in CD-IGS rat assessed as decrease in uterine weight at 10 mg/kg, po for 3 consecutive days measured at 24 hrs post last dose. It counts as functional, organism-based. An outline of the steps:
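Rat uterine wet weight assay run in agonist mode, with no ethynyl estradiol added. Oral dosing at 10 mg/kg for 3 days. Uterine weights compared with those of vehicle-treated animals.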

Data set [3] addresses T1, Progesterone receptor (Homo sapiens). Put plainly: Antagonist activity at PR-A (unknown origin) by transcriptional reporter assay.
The target of the next data set is Cytochrome P450 2D6 (Homo sapiens, UniProt P10635). Put plainly: Competitive inhibition of CYP2D6 (unknown origin). It counts as ADME.
The nature of data set [4]: Genotoxicity in Salmonella typhimurium TA100 by Ames test. The format is toxicity. As to conditions: salmonella enterica subsp. enterica serovar […].
The target of data set [5] is T2, Mineralocorticoid receptor (Homo sapiens) (UniProt P08235).
T2 sequence (whole entry): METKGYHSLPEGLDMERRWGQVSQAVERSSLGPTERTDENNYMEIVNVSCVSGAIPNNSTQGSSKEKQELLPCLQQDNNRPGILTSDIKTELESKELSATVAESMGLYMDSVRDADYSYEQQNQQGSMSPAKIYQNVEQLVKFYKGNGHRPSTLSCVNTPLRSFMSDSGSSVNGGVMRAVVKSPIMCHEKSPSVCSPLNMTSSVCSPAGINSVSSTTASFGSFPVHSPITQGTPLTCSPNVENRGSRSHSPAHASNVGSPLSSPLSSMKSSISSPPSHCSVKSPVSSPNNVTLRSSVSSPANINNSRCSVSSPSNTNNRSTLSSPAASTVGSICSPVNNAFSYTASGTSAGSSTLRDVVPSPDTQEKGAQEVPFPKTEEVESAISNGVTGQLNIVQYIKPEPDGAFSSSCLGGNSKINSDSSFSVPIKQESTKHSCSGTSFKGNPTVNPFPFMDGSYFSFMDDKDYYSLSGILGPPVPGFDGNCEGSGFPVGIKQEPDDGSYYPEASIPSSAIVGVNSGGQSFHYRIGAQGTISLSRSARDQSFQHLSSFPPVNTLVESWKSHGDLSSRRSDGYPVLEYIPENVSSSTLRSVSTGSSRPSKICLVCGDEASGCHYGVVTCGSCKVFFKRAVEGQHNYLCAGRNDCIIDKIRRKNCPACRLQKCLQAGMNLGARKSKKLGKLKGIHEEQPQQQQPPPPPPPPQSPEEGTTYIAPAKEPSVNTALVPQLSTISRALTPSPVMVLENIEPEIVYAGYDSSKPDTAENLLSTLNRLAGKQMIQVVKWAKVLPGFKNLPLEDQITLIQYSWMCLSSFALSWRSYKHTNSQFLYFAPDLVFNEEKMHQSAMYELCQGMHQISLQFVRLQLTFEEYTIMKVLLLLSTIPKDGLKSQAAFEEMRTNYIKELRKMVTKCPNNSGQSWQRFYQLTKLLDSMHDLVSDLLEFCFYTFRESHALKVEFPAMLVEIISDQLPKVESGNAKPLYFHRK
Description: Antagonist activity at MR (unknown origin) by transcriptional reporter assay.

Data set [6] can be described thus: Unbound fraction in mouse plasma. The format is ADME, cell-free.
The target of the next data set is Cytochrome P450 3A4 (Homo sapiens, UniProt P08684). Description: Competitive inhibition of CYP3A4 (unknown origin). It counts as ADME.
For a further data set, the system named is MCF7. Put plainly: Antiproliferative activity against human MCF7 cells after 5 days by CellTiter-Glo assay. As to conditions: MCF7, 120 h.
For data set [7], the target named is Sodium-dependent dopamine transporter (Homo sapiens, UniProt Q01959). Put plainly: Inhibition of dopamine transporter (unknown origin). An outline of the steps:
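Cell-based functional follow-up assay, done after hits in a radioligand binding panel run under protein-free conditions. Value reported as IC50.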

Data set [8] deals with T1, Progesterone receptor (Homo sapiens). Put plainly: Antagonist activity at PR-B (unknown origin) by transcriptional reporter assay.
Data set [9] in a line: AUC (0 to 24 hrs) in nude mouse xenografted with tamoxifen-resistant human MCF7 cells at 100 mg/kg, po daily for 28 days measured on day 28 post last dose. It counts as ADME, organism-based. More on the design: time < 24 hr, dose 100 mg/kg, route oral. As to conditions: in vivo. An outline of the steps:
as §1

The next data set concerns the target Cytochrome P450 2C19 (Homo sapiens, UniProt P33261). Description: Competitive inhibition of CYP2C19 (unknown origin). The format is ADME.
Data set [10] addresses T1, Progesterone receptor (Homo sapiens). Put plainly: Agonist activity at PR-B (unknown origin) by transcriptional reporter assay.

Sequence of Cytochrome P450 2D6 (P10635 whole entry): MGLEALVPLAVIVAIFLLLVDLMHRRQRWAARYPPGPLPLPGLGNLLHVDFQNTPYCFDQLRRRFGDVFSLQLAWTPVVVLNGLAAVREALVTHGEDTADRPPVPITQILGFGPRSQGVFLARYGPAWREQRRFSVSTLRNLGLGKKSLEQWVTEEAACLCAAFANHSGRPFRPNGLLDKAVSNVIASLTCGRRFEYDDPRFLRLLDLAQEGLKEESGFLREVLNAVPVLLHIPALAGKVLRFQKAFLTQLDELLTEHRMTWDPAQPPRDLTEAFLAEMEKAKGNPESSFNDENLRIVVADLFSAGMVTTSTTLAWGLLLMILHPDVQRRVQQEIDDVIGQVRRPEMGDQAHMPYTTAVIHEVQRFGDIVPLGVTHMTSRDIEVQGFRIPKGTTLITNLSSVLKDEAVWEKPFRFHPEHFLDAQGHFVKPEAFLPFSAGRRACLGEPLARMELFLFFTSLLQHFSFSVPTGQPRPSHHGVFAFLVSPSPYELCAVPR
Sequence of Cytochrome P450 3A4 (P08684 whole entry): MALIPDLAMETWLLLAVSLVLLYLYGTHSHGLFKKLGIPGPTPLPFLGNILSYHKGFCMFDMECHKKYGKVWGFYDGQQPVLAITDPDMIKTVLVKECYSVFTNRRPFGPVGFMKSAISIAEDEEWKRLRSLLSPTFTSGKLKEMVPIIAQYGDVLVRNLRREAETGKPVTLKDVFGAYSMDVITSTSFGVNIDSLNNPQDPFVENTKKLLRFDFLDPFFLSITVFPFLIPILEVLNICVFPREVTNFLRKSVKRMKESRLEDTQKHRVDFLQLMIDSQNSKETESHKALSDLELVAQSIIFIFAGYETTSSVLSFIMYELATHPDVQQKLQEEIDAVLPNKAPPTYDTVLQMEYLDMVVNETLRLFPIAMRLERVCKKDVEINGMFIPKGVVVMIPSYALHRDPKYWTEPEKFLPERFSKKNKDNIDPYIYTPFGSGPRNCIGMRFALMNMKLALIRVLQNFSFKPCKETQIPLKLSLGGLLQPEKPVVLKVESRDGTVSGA
Sequence of Sodium-dependent dopamine transporter (Q01959 whole entry): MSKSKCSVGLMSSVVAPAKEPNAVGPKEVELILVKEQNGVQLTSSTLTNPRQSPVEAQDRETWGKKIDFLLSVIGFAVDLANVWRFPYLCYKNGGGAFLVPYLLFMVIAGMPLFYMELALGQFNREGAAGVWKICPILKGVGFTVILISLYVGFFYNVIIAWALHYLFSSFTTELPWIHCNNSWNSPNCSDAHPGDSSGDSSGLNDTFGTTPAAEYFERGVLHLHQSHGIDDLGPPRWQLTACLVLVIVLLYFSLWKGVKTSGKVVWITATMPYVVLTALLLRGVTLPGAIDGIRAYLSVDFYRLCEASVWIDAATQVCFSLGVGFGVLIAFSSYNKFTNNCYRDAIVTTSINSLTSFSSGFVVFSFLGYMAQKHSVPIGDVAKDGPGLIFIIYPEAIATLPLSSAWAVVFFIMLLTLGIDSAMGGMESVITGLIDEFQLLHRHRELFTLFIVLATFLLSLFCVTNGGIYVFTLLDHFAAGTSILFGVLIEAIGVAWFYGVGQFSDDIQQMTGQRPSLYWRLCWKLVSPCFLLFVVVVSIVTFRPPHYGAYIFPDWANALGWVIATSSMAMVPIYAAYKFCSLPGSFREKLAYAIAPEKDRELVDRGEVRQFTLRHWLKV
Sequence of Cytochrome P450 2C19 (P33261 whole entry): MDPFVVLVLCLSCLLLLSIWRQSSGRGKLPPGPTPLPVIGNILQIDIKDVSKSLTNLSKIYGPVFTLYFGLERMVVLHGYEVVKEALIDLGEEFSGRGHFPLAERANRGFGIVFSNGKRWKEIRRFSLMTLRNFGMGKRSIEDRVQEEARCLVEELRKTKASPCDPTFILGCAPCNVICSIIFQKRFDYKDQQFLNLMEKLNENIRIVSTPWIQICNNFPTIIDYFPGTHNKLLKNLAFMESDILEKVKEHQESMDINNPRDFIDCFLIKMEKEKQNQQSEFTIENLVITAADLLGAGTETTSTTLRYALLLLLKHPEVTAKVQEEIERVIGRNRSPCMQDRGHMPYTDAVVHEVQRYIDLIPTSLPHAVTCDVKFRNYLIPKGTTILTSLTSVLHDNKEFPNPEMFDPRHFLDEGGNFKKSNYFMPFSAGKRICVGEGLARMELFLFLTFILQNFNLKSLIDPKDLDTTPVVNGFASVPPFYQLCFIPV

For `CC1=C(c2cccc(O)c2)[C@H](c2ccc(OCCN3CC(CF)C3)cc2)Oc2ccc(O)cc21`, the result in [1] and in data set [10] was inactive. The same compound registered a fAUC in [2] of 130 ng·h/mL. The result with Rattus norvegicus was Active. In addition, the inhibition entry in data set [3], in data set [5] and in data set [8] was “inactive” throughout. Further, the IC50 on Cytochrome P450 2D6 was more than 10 µM; on Cytochrome P450 3A4, more than 10 µM; in the data set with MCF7, 0.0001 µM; in data set [7] it was 0.39 µM; at Cytochrome P450 2C19 it was more than 10 µM. For the same compound, the Activity entry in data set [4] was “Non-Toxic”. This compound also displayed a Fu in [6] of 1.9%. In data set [9], this compound showed an area under the curve (AUC) at 24 h of 6900 ng·h/mL.
